Source: ChEMBL document CHEMBL4699501, “Dihydrodibenzothiepine: Promising hydrophobic pharmacophore in the influenza cap-dependent endonuclease inhibitor” (Bioorg Med Chem Lett, 2020)
The source made the active and inactive calls. The rule behind the calls is not given here.

What was measured:
[1] = tested on: Influenza A virus; test: Antiviral activity against Influenza A virus (A/WSN/1933(H1N1)) infected in […] MDBK cells assessed as cell protection incubated for 72 hrs; format: functional, organism-based
In short: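 Madin-Darby bovine kidney cells were infected with A/WSN/33 at 50 TCID50/well and incubated with compound at 37 °C in a CO2 incubator for 72 hr.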

[2] = Metabolic stability in rat liver microsomes assessed as compound remaining at 2 uM incubated for 30 mins; format: ADME, Microsome; conditions: read-out: Stabilty
In short: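 Compound at 2 μM was incubated with rat liver microsomes at 37 °C for 30 min. The read-out is % of compound remaining.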

[3] = Inhibition of Influenza virus Cap-dependent endonuclease; design: species or system Influenza A virus
[4] = Fraction unbound in rat serum; format: ADME, cell-free
In short: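 Free fraction was measured in the presence of rat serum. Values are the mean of duplicate experiments.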

[5] = Clearance in iv dosed rat by LC/MS/MS analysis; format: ADME, organism-based; conditions: in vivo
In short: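 Rats received a single intravenous dose, and plasma levels were quantified by LC/MS/MS to derive clearance. Values are the mean of duplicate experiments.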

[6] = tested on: Influenza A virus; test: Antiviral activity against Influenza A virus (A/WSN/1933(H1N1)) infected in mouse assessed as reduction in viral titer in lung by measuring reduction in virus infectivity in MDCK cells at 0.4 to 10 mg/kg, po administered after 5 days of infection and measured after 24 hrs; format: functional, organism-based; conditions: dose mg/kg 0.4-10, time […]
In short: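 Mice were inoculated with A/WSN/33 at 100 TCID50/mouse. Oral dosing was twice daily (BID), starting 5 days after infection. Lung virus titer (log TCID50/mL) was determined on MDCK cells 24 h after the first dose.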

| Compound | EC50 [1] | remaining at 0.5 h, 2 µM [2] | IC50 [3] | fraction unbound [4] | clearance [5] | Activity [6] |
| --- | --- | --- | --- | --- | --- | --- |
| C[C@@H](N1CN([C@H]2c3ccc(F)cc3CSc3ccccc32)n2ccc(=O)c(O)c2C1=O)C(F)(F)F | 3.54 nM | 95.3% | 12.3 nM | 0.00383 | 11.6 mL/min/kg |  |
| C[C@@H](N1CN([C@H]2c3ccccc3SCc3cccc(Cl)c32)n2ccc(=O)c(O)c2C1=O)C(F)(F)F | 3.52 nM | 93.3% | 9.95 nM | 0.0179 | 19.6 mL/min/kg |  |
| C[C@@H](N1CN([C@H]2c3ccccc3CSc3ccc(Cl)cc32)n2ccc(=O)c(O)c2C1=O)C(F)(F)F | 70.8 nM |  | 24.9 nM |  |  |  |
| C[C@@H](N1CN([C@H]2c3ccccc3CSc3cccc(Cl)c32)n2ccc(=O)c(O)c2C1=O)C(F)(F)F | 18.8 nM | 85.4% | 76.2 nM | 0.00589 | 10.2 mL/min/kg |  |
| C[C@@H](N1CN([C@H]2c3ccccc3CSc3c(F)cccc32)n2ccc(=O)c(O)c2C1=O)C(F)(F)F | 3.41 nM | 95.6% |  | 0.00574 | 10.3 mL/min/kg |  |
| C[C@@H](N1CN([C@H]2c3ccccc3CSc3ccccc32)n2ccc(=O)c(O)c2C1=O)C(F)(F)F | 4.69 nM | 98.1% |  | 0.0103 | 15.8 mL/min/kg |  |
| CC(C)N1CN(C(c2ccccc2)c2ccccc2Cl)n2ccc(=O)c(O)c2C1=O (stereo not drawn) | 77.8 nM |  | 210 nM |  |  |  |
| C[C@@H](N1CN([C@H]2c3ccccc3CSc3c(Cl)cccc32)n2ccc(=O)c(O)c2C1=O)C(F)(F)F | 13.5 nM | 92.3% | 23.2 nM | 0.00329 | 6.78 mL/min/kg |  |
| C[C@H](N1CN([C@H]2c3ccccc3CSc3ccccc32)n2ccc(=O)c(O)c2C1=O)C(F)(F)F | 18.6 nM | 79.8% |  |  |  |  |
| C[C@@H](N1CN([C@H]2c3ccccc3CSc3ccc(F)cc32)n2ccc(=O)c(O)c2C1=O)C(F)(F)F | 8.16 nM | 103% |  | 0.00975 | 15.4 mL/min/kg |  |
| C[C@@H](N1CN([C@H]2c3ccccc3CSc3cc(F)ccc32)n2ccc(=O)c(O)c2C1=O)C(F)(F)F | 14.3 nM | 93.9% |  | 0.00807 | 13.4 mL/min/kg |  |
| CC(C)N1CN(C(c2ccccc2)c2cccc(Cl)c2)n2ccc(=O)c(O)c2C1=O (stereo not drawn) | 75.9 nM |  | 101 nM |  |  |  |
| CC(C)N1CN(C(c2cccc(C(F)(F)F)c2)c2cccc(C(F)(F)F)c2)n2ccc(=O)c(O)c2C1=O | 386 nM |  | 456 nM |  |  |  |
| O=C1c2c(O)c(=O)ccn2N(C2c3ccccc3CSc3ccccc32)CN1C(CF)CF (stereo not drawn) | 27.5 nM | 84.9% | 113 nM |  | 33.5 mL/min/kg |  |
| Cc1ccccc1C(c1ccccc1)N1CN(C(C)C)C(=O)c2c(O)c(=O)ccn21 (stereo not drawn) | 73.4 nM |  | 142 nM |  |  |  |
| CC(C)N1CN(C(c2cccc(Cl)c2)c2cccc(Cl)c2)n2ccc(=O)c(O)c2C1=O | 65.8 nM |  | 230 nM |  |  |  |
| C[C@@H](N1CN([C@@H]2c3ccccc3SCc3c2ccc(F)c3F)n2ccc(=O)c(O)c2C1=O)C(F)(F)F | 4.28 nM | 81.1% | 5.57 nM | 0.00411 | 11 mL/min/kg | Active |
| C[C@H](N1CN([C@@H]2c3ccccc3CSc3ccccc32)n2ccc(=O)c(O)c2C1=O)C(F)(F)F | 21.7 nM |  |  |  |  |  |
| C[C@@H](N1CN([C@H]2c3ccccc3CSc3cc(Cl)ccc32)n2ccc(=O)c(O)c2C1=O)C(F)(F)F | 21.2 nM | 101% | 62.1 nM | 0.00303 | 12.2 mL/min/kg |  |
| CC(C)N1CN(C(c2ccccc2)c2ccccc2)n2ccc(=O)c(O)c2C1=O | 81.6 nM |  | 286 nM |  |  |  |

| Compound | EC50 [1] | remaining at 0.5 h, 2 µM [2] | IC50 [3] | fraction unbound [4] | clearance [5] | Activity [6] |
| --- | --- | --- | --- | --- | --- | --- |
| Cc1ccc(C(c2ccc(C)cc2)N2CN(C(C)C)C(=O)c3c(O)c(=O)ccn32)cc1 | 440 nM |  | 394 nM |  |  |  |
| CC(CN(C)C)N1CN(C2c3ccccc3CSc3ccccc32)n2ccc(=O)c(O)c2C1=O (stereo not drawn) | 84.1 nM | 76.4% |  |  | 98.7 mL/min/kg |  |
| C[C@@H](N1CN([C@@H]2c3ccccc3SCc3c(Cl)cccc32)n2ccc(=O)c(O)c2C1=O)C(F)(F)F | 3.04 nM | 102% | 30 nM | 0.00293 | 7.36 mL/min/kg |  |
| C[C@@H](N1CN([C@@H]2c3ccccc3SCc3cccc(F)c32)n2ccc(=O)c(O)c2C1=O)C(F)(F)F | 3.75 nM | 102% | 31.8 nM | 0.012 | 18 mL/min/kg |  |
| C[C@@H](N1CN([C@@H]2c3ccccc3CSc3ccccc32)n2ccc(=O)c(O)c2C1=O)C(F)(F)F | 131 nM |  |  |  |  |  |
| COCC(C)N1CN(C2c3ccccc3CSc3ccccc32)n2ccc(=O)c(O)c2C1=O (stereo not drawn) | 20.7 nM | 58.6% | 57.9 nM | 0.106 | 49.1 mL/min/kg |  |
| C[C@@H](N1CN([C@H]2c3ccccc3CSc3cccc(F)c32)n2ccc(=O)c(O)c2C1=O)C(F)(F)F | 15.1 nM | 97.4% | 37.1 nM | 0.0119 | 9.09 mL/min/kg |  |
| CC(C)N1CN(C2c3ccccc3CSc3ccccc32)n2ccc(=O)c(O)c2C1=O (racemic) | 16.9 nM | 72.6% |  | 0.0768 | 32.7 mL/min/kg |  |
| CC(C)N1CN(C2c3ccccc3COc3ccccc32)n2ccc(=O)c(O)c2C1=O (stereo not drawn) | 71 nM |  |  |  |  |  |
| C[C@@H](N1CN([C@H]2c3ccc(Cl)cc3CSc3ccccc32)n2ccc(=O)c(O)c2C1=O)C(F)(F)F | 10.5 nM | 96.1% | 6.99 nM | 0.00117 | 5.7 mL/min/kg |  |
| CC(C)N1CN(C(c2ccccc2)c2ccc(Cl)cc2)n2ccc(=O)c(O)c2C1=O (stereo not drawn) | 94 nM |  | 291 nM |  |  |  |
| CC(C)N1CN(C2c3ccccc3CCc3ccccc32)n2ccc(=O)c(O)c2C1=O | 20.1 nM |  | 60.1 nM |  |  |  |
| C[C@@H](N1CN([C@@H]2c3ccccc3SCc3c(F)cccc32)n2ccc(=O)c(O)c2C1=O)C(F)(F)F | 3.85 nM | 91.8% | 12.5 nM | 0.00978 | 8.37 mL/min/kg |  |
| Cc1cccc(C(c2ccccc2)N2CN(C(C)C)C(=O)c3c(O)c(=O)ccn32)c1 (stereo not drawn) | 219 nM |  | 276 nM |  |  |  |
| CC(C)N1CN(C(c2ccccc2Cl)c2ccccc2Cl)n2ccc(=O)c(O)c2C1=O | 48.2 nM |  | 37 nM |  |  |  |
| O=C1c2c(O)c(=O)ccn2N(C2c3ccccc3CSc3ccccc32)CN1C1CC1 (stereo not drawn) | 13.7 nM | 73.7% | 35 nM | 0.0783 | 46 mL/min/kg |  |
| C[C@@H](N1CN([C@H]2c3cc(Cl)ccc3CSc3ccccc32)n2ccc(=O)c(O)c2C1=O)C(F)(F)F | 4.21 nM | 94.1% |  | 0.00514 | 12.4 mL/min/kg |  |
| [2H]C([2H])([2H])C([2H])(N1CN(C2c3ccccc3CSc3ccccc32)n2ccc(=O)c(O)c2C1=O)C([2H])([2H])[2H] (stereo not drawn) | 11.7 nM | 74.4% | 43.4 nM | 0.0601 | 39.1 mL/min/kg |  |
| C[C@@H](N1CN([C@H]2c3cc(F)ccc3CSc3ccccc32)n2ccc(=O)c(O)c2C1=O)C(F)(F)F | 4.68 nM | 98.9% | 44.3 nM | 0.0129 | 21.3 mL/min/kg |  |
| COc1cccc(C(c2cccc(OC)c2)N2CN(C(C)C)C(=O)c3c(O)c(=O)ccn32)c1 | 589 nM |  | 1310 nM |  |  |  |
